V1R ag counter: activates human V1a receptor in oxytocin agonist counter-screen; actives 0.25% (n = 320,000); P37288; activation, % at 3 µM; CHO-V1R cells, Fluo-8 calcium fluorescence, agonist mode; 0% DMSO, 100% 3 nM vasopressin;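 active means activation above the mean activation of all tested compounds plus 3 SD, per screening run, cut at about 20% in these data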;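 further: signal is peak over basal fluorescence ratio across a 100 second FLIPR read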
Target sequence (P37288 whole entry, looked up): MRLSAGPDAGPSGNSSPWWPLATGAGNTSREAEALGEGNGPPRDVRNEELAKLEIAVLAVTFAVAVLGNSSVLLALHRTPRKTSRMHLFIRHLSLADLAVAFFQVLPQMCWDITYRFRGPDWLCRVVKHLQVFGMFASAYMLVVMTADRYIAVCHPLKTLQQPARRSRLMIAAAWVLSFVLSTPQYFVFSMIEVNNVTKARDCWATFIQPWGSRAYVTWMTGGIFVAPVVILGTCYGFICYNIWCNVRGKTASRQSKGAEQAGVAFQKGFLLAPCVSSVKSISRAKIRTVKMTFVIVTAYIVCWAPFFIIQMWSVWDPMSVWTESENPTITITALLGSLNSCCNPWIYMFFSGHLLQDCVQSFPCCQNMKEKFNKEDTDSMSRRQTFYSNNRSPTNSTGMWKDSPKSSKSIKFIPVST
OXTR potentiator: human OXTR potentiation; P30559; CHO-OTR cells, Fluo-8 calcium fluorescence, potentiator mode; 0% = oxytocin EC15, 100% = EC100; activation, % at 3 µM; actives 0.061% (n = 320,000); AID 2445;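 active means activation above that plate's cutoff, the mean activation of tested compounds plus 3 SD, cut at about 6.6% in these data, passing the limit was not always enough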
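Assay system: CHO cell line stably expressing human OTR | Also added: Oxytocin at about EC15, sub-maximal agonist stimulus | Times: Compound 6 min at room temperature before oxytocin, 100 s read | Measured by: Fluo-8 intracellular calcium fluorescence, ex 470-495, em 515-575 nm | Controls: EC15 oxytocin alone as 0%, 75 nM oxytocin as 100%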
OXTR agonist: activates the human oxytocin receptor. actives 0.32% (n = 320,000). CHO-OTR cells, Fluo-8 calcium fluorescence; normalized: DMSO 0%, oxytocin 100%. activation, % at 3 µM. P30559;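 active means activation above the mean of all tested compounds plus 3 SD, cutoff set per screening run, cut at about 20% in these data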;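 further: peak over basal fluorescence ratio from a 100 s FLIPR kinetic read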
TRPML3 ag: human mucolipin-3 channel agonism; Q8TDD5; HEK293 TRPML3-YFP, Fluo-8 calcium fluorescence; 100% = the carbachol control signal; activation, % at 3 µM; actives 0.29% (n = 220,000); AID 1448;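 active means activation above its plate's cutoff, the mean activation of the plate's test wells plus 3 SD, cut at about 12% in these data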
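Material: HEK293 cells stably carrying human TRPML3-YFP; compound dosing: single dose, 3 µM final nominal compound, 0.3% DMSO final; incubation: 1-h 37 °C dye load, 5-s basal, 120-s post-compound reads; technique: Fluo-8 intracellular calcium fluorescence, excitation 470-495 nm, emission 515-575 nm; read-out basis: percent activation from peak-to-basal fluorescence ratio, scaled between DMSO and carbachol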
zfTRPN1 agonist: activates the zebrafish TRPN1 channel | HEK293 zebrafish TRPN1-YFP, Fluo-8 calcium fluorescence; 100% = response to 87 µM carbachol | activation, % at 3 µM | actives 0.18% (n = 220,000) | AID 1424;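 active means activation above its plate's cutoff, the mean activation of test wells on that plate plus 3 SD, cut at about 19% in these data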
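Material: zebrafish TRPN1-YFP in HEK293 cells; Doses: single test compound dose, 3 µM nominal, 0.3% DMSO; Timing: dye loading 1 h at 37 °C, then 30 min room temperature; Technique: intracellular calcium fluorescence with Fluo-8; Benchmarks: high carbachol 87 µM, low DMSO alone.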
TRPN1 counter: counter-screen for TRPML3 agonists: agonists of zebrafish TRPN1 channel | shares compounds with TRPML3 ag | HEK293 zebrafish TRPN1-YFP, Fluo-8 calcium fluorescence; scaled: carbachol wells 100%, DMSO wells 0% | activation, % at 3 µM | actives 10% (n = 310) | AID 1525;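 active means mean activation over replicates above a set limit taken from the earlier TRPN1 channel primary screen, cut at about 19% in these data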
TRPML3 ag conf: human TRPML3 agonism, confirmation; actives 80% (n = 310); activation, % at 3 µM; shares compounds with TRPML3 ag; AID 1526; HEK293 TRPML3-YFP, Fluo-8 calcium fluorescence; 100% set by carbachol, 0% by DMSO;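 active means activation above a set limit derived from the earlier primary screen, cut at about 12% in these data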
A number is an active result; . = inactive; / = no result given. Most compounds without a hit are left out; they make up all but 0.59% or so of the library.

SMILES | V1R ag counter | OXTR potentiator | OXTR agonist | TRPML3 ag | zfTRPN1 agonist | TRPN1 counter | TRPML3 ag conf
CCOC(=O)c1c(CSC(=N)N)n(C)c2cc(Br)c(OC(C)=O)cc12 | . | . | . | . | . | / | /
Cc1ccc(/C=C/C(=O)N2CC(C)CC(C)C2)o1 (stereo not drawn) | . | . | . | . | . | / | /
CC1CCN(S(=O)(=O)c2ccc(Br)s2)CC1 | . | . | . | 20 | . | . | 19
O=S(=O)(NCCNc1ncc(C(F)(F)F)cc1Cl)C(F)(F)F | . | . | . | 14.0 | . | 21.1 | .
Cc1cc(/C=C2\C(=N)N3C(SCc4ccccc4)=NSC3=NC2=O)c(C)n1Cc1ccccc1 | . | . | . | . | . | / | /
CCOC(=O)c1sc(=S)n(C)c1NC(=O)c1ccc(C(C)(C)C)cc1 | . | . | . | 14 | . | . | .
COc1ccc(N(C)S(=O)(=O)c2ccc(C)cc2)c([N+](=O)[O-])c1 | . | . | . | 35.5 | . | . | 42.0
Cc1ccccc1N1CCN(S(=O)(=O)c2ccccc2)CC1 | . | . | . | 65 | . | . | 36
COc1ccc(S(=O)(=O)N2CCCCCC2)cc1Br | / | / | / | 106 | . | . | 70
CC1CCN(S(=O)(=O)c2ccc(C(C)C)cc2)CC1 | . | . | . | 68 | . | . | 118
C=CCN1C=CC(=C/C=C(/C#N)C(=O)OCC)C=C1 | 21.0 | . | 29.1 | 11.8 | . | . | 14.4
CC(C)[C@H](NS(=O)(=O)c1ccc2c(c1)OCCO2)C(=O)OCC(=O)Nc1cccc(Cl)c1Cl | . | . | . | 19.8 | . | . | 33.2
O=C(NN=Cc1ccc(N2CCOCC2)s1)c1ccc([N+](=O)[O-])cc1 | . | . | . | / | / | / | /
CCOC(=O)N1CCC(N2C(=O)c3ccccc3C2Nc2ccc(S(=O)(=O)N3CCCCC3)cc2)CC1 (stereo not drawn) | . | . | . | 15 | . | . | .
Cc1ccc(S(=O)(=O)N(C)c2ccc(C)c([N+](=O)[O-])c2)cc1 | . | . | . | 69.4 | . | . | 72.2
CSc1nsc(/C=C/Nc2cccc(Cl)c2)c1C#N | . | . | . | 39.7 | . | . | 14.1
CC1CCN(S(=O)(=O)c2ccc3ccccc3c2)CC1 | . | . | . | 22 | . | . | 43
Cc1ccc(S(=O)(=O)n2nccc2-c2c(-c3ccc(Cl)cc3)noc2C)cc1 | . | . | . | 82 | . | . | 106
COc1cccc(C2CC3(CC(C)(C)NC(=S)N3)Oc3cc(O)ccc32)c1 (stereo not drawn) | . | . | . | . | . | / | /
COc1ccc(S(=O)(=O)NC2CCCCC2)c(C)c1C | . | . | . | 13.6 | . | . | 14.8
COc1cc(NC(=O)c2ccc(OCc3c(C)noc3C)c(OC)c2)cc(OC)c1 | . | . | . | / | / | / | /
Cc1ccc(N2CC(C(=O)Nc3nnc(SCC(N)=O)s3)CC2=O)cc1 (stereo not drawn) | . | . | . | / | / | / | /
COc1ccc(C2(c3ccc(OC)cc3)NC(=O)N(CC(=O)Nc3ccc(OC(F)F)cc3)C2=O)cc1 | . | . | . | / | / | / | /
Cc1cccc(C)c1-n1nnnc1S(=O)(=O)Cc1ccccc1Cl | . | . | . | 26 | . | . | 14
O=C1CCC/C=C\C[C@@H](CC(=O)N(CCO)Cc2ccccc2)C(=O)N[C@H](c2ccccc2)CO1 | . | . | . | / | / | / | /
SMILES | V1R ag counter | OXTR potentiator | OXTR agonist | TRPML3 ag | zfTRPN1 agonist | TRPN1 counter | TRPML3 ag conf
COc1ccc(/C=N\NC(=S)SCN2C(=O)C3CCC(C)(C2=O)C3(C)C)cc1 (stereo not drawn) | . | . | . | 39 | . | . | .
CCCCOc1ccc(C(=O)NN2CCOCC2)cc1 | . | . | . | / | / | / | /
COc1ccc(C2CC(=O)C(C(c3ccc(O)cc3)C3C(=O)CC(c4ccc(OC)cc4)CC3=O)C(=O)C2)cc1 (stereo not drawn) | . | . | . | . | . | / | /
COc1ccc(C(=O)NNC(=S)NC(=O)/C=C/c2cccs2)cc1 | . | . | . | . | . | / | /
COc1cccc(CN(Cc2ccco2)C(c2ccc(F)cc2)c2nnnn2C(C)(C)C)c1 (stereo not drawn) | . | . | . | 25 | . | . | 26
O=C(CN1CCN(S(=O)(=O)c2ccc(F)cc2)CC1)Nc1ccc(Cl)c(C(F)(F)F)c1 | . | . | . | 15 | . | . | 43
CN(c1ccc(OCc2nnc(-c3ccccc3)o2)cc1)S(=O)(=O)c1ccccc1 | . | . | . | 40 | . | . | 37
O=C(C1=C(O)C(=O)N(c2nccs2)C1c1ccccc1)c1cc2ccccc2o1 (stereo not drawn) | 185.6 | . | 20.1 | 12.2 | . | . | .
CC(O)[C@@]1(O)CC[C@H]2[C@@H]3CC[C@H]4C[C@@H](O)CC[C@]4(C)C3=CC[C@@]21C (stereo partly drawn) | . | . | . | / | / | / | /
Cc1ccc(S(=O)(=O)N2CCC(=O)N(C(COCc3ccc(C(F)(F)F)cc3)C(C)C)CC2)cc1 (stereo not drawn) | . | . | . | 55 | . | . | 77
CCOc1ccc2c(c1)C(C)=CC(C)(C)N2S(=O)(=O)c1ccc(C)cc1 | / | / | / | 16.4 | . | . | 33.2
CCN(CC)C(=S)SCC(=O)NC12CC3CC(CC(C3)C1)C2 | . | . | . | 12 | . | . | 28
CN1CCN(C(=O)CCc2nc3ccccc3n2-c2ccccc2)CC1 | . | . | . | . | . | / | /
CN(CC(=O)Nc1cccc(F)c1)C(=O)CN1C(=O)C2CC=CCC2C1=O (stereo not drawn) | . | . | . | / | / | / | /
COCc1ccc(C(=O)N2CCCC(Nc3ccc(C(C)C)cc3)C2)o1 (stereo not drawn) | . | . | . | / | / | / | /
Cc1ccc(N2C(=O)c3ccc(C(=O)N4CCN(c5ccc(C)c(C)c5)CC4)cc3C2=O)cc1 | . | . | . | . | . | / | /
COc1ccc(CNc2nc3ccccc3n2C)c(OC)c1 | . | . | . | . | . | / | /
Cc1cnc(C(=O)OCc2nc3ccccc3o2)cn1 | . | . | . | / | / | / | /
Cc1ccc(S(=O)(=O)N(Cc2ccccc2)c2ccccc2C(=O)N2CCCCC2)cc1 | . | . | . | / | / | / | /
CCOC(=O)C1CCN(C(=O)C(C)N(c2ccc(Oc3ccccc3)cc2)S(C)(=O)=O)CC1 (stereo not drawn) | / | / | / | 21.8 | . | . | 17.9
COCCN(Cc1nc2ccccc2c(=O)[nH]1)C(=O)COc1cccc(C(C)=O)c1 | . | . | . | / | / | / | /
CCC1CN(S(=O)(=O)c2cc(-c3cc(C)no3)ccc2OC)c2cc(C)ccc2O1 (stereo not drawn) | . | . | . | / | / | / | /
CCOC(=O)c1ccc2nc(NC(=O)C(C)C)sc2c1 | . | . | . | . | . | / | /
CN(CC(=O)O/N=C(\N)c1cccc([N+](=O)[O-])c1)S(=O)(=O)c1ccccc1 | . | . | . | 95.5 | . | . | 36.4
